The text below walks through data of ChEMBL document CHEMBL1250433, “Synthesis of 5-arylidene-2-amino-4-azolones and evaluation of their anticancer activity” (2010).

A value given as a limit tells only on which side of the number the result lay.

Holding throughout (format): functional
In assay [1] the test system is CCRF-CEM. In words: Cytotoxicity against human CCRF-CEM cells. Particulars: for TGI: read-out: pTGI (converted). In outline: (§1)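 Tested in the US National Cancer Institute 60 human tumour cell line screen. Dose-response parameters were calculated per cell line: GI50 (molar concentration giving 50% net growth inhibition), TGI (molar concentration giving total growth inhibition) and LC50 (molar concentration giving 50% net cell kill).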

The subject of assay [2] is HL-60(TB). In words: Cytotoxicity against human HL-60(TB) cells. As to conditions: for TGI: read-out: pTGI (converted). In outline: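 Tested in the National Cancer Institute 60 human tumour cell line in vitro screen, which includes leukaemia lines. From the dose–response data, GI50 is the molar concentration giving 50% inhibition of net cell growth, TGI is total growth inhibition, and LC50 is 50% net cell kill. Values are expressed as Log GI50.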

Assay [3] concerns UO-31. In words: Cytotoxicity against human UO31 cells. Particulars: for TGI: read-out: pTGI (converted). In outline: as §1
Assay [4] concerns SK-MEL-5. In words: Cytotoxicity against human SK-MEL-5 cells. The essentials: as §1
For assay [5], the system named is MOLT-4. The assay can be described thus: Cytotoxicity against human MOLT4 cells. In outline: as §1
Assay [6] has as its system PC-3. The assay can be described thus: Cytotoxicity against human PC3 cells. As to conditions: for TGI: read-out: pTGI (converted). The essentials: as §1
In assay [7] the test system is SR. In words: Cytotoxicity against human SR cells. As to conditions: for TGI: read-out: pTGI (converted). The essentials: as §1
In assay [8] the test system is OVCAR-3. The assay can be described thus: Cytotoxicity against human OVCAR-3 cells. Particulars: for TGI: read-out: pTGI (converted). The essentials:
as §1

The test system of assay [9] is MDA-MB-435. In words: Cytotoxicity against human MDA-MB-435 cells. As to conditions: for TGI: read-out: pTGI (converted). In outline:
as §1

In assay [10] the test system is MCF7. In words: Cytotoxicity against human MCF7 cells. As to conditions: for TGI: read-out: pTGI (converted). The essentials: as §1
The test system of assay [11] is NCI-H460. In words: Cytotoxicity against human NCI-H460 cells. Particulars: for TGI: read-out: pTGI (converted). In outline: as §1
Assay [12] deals with U-251. In words: Cytotoxicity against human U251 cells. The essentials: as §1
For assay [13], the system named is HCT-15. In words: Cytotoxicity against human HCT15 cells. The essentials:
as §1

Assay [14] has as its system RXF 393. In words: Cytotoxicity against human RXF393 cells. In outline:
as §1

In assay [15] the test system is NCI-H23. In words: Cytotoxicity against human NCI-H23 cells. As to conditions: for TGI: read-out: pTGI (converted). The essentials: as §1
In assay [16] the test system is K562. In words: Cytotoxicity against human K562 cells. In outline: as §1
The test system of assay [17] is CAKI-1. In words: Cytotoxicity against human Caki1 cells. Particulars: for TGI: read-out: pTGI (converted). In outline:
as §1

Assay [18] concerns RPMI-8226. The assay can be described thus: Cytotoxicity against human RPMI8226 cells. In outline:
as §1

Assay [19] has as its system SF-295. The assay can be described thus: Cytotoxicity against human SF295 cells. The essentials: as §1
In assay [20] the test system is COLO 205. The assay can be described thus: Cytotoxicity against human COLO205 cells. In outline: as §1
Assay [21] concerns M14. The assay can be described thus: Cytotoxicity against human M14 cells. In outline:
as §1

The subject of assay [22] is SF-268. In words: Cytotoxicity against human SF268 cells. In outline:
as §1

A short description of assay [23]: Cytotoxicity against human 786-O cells. In outline:
as §1

Assay [24] deals with HCT-116. In words: Cytotoxicity against human HCT116 cells. In outline:
as §1

Assay [25] concerns HOP-62. The assay can be described thus: Cytotoxicity against human HOP62 cells. The essentials: as §1
Assay [26] relates to NCI/ADR-RES. In words: Cytotoxicity against human NCI/ADR-RES cells. The essentials: as §1
Assay [27] concerns T47D. In words: Cytotoxicity against human T47D cells. In outline: as §1
Assay [28] has as its system SW-620. In words: Cytotoxicity against human SW620 cells. As to conditions: for TGI: read-out: pTGI (converted). The essentials:
as §1

For assay [29], the system named is SNB-75. The assay can be described thus: Cytotoxicity against human SNB75 cells. The essentials: as §1
For assay [30], the system named is KM12. The assay can be described thus: Cytotoxicity against human KM12 cells. The essentials: as §1
Assay [31] deals with HCC 2998. In words: Cytotoxicity against human HCC2998 cells. The essentials: as §1
Assay [32] concerns OVCAR-4. In words: Cytotoxicity against human OVCAR4 cells. The essentials: as §1

What is called GI50 is the concentration giving 50% growth inhibition. On to `O=C1N=C(NCc2ccc(Cl)cc2)N/C1=C\c1c(Cl)cccc1Cl`, for which, in assay [1], the GI50 was 1.07 µM and the TGI is 29.5 µM.

Take `COc1cc(/C=C2\SC(Nc3ccc(O)cc3)=NC2=O)ccc1OCc1ccc(F)cc1`: the GI50 in [1] is 0.2 µM; in assay [2], 0.603 µM; in [3], 0.891 µM. In addition, the TGI in assay [1] was 1.15 µM; in [2] it was 10.2 µM; in assay [3], 28.8 µM.

In assay [4], `CN(C1=NC(=O)/C(=C/C(Cl)=C\c2ccc([N+](=O)[O-])cc2)S1)c1ccc(O)cc1` showed a GI50 of less than 0.01 µM. Also, the TGI in [4] (read-out: pTGI) is less than 0.01 µM.

As for `O=C1N=C(Nc2cccc(Cl)c2)N/C1=C\c1cccc(F)c1`, the GI50 in [5] is 1.05 µM. This lies in the single-digit micromolar range.

With `O=C1N=C(Nc2ccc(Cl)cc2)N/C1=C\c1ccc(Cl)cc1`, in assay [6], the GI50 is 0.38 µM and the TGI was 4.37 µM.

As to `O=C1N=C(Nc2ccccc2Cl)N/C1=C\c1ccc(Cl)cc1Cl`, in assay [2], the GI50 was 0.123 µM and the TGI is 1.82 µM.

Turning to `COc1ccc(CNC2=NC(=O)/C(=C/c3ccccc3Cl)N2)cc1`, in assay [6], the GI50 was 0.0912 µM and the TGI is 27.5 µM.

Consider `CN(C1=NC(=O)/C(=C/c2cccc(Cl)c2Cl)S1)c1ccc(O)cc1`, for which, in [7], growth was halved (GI50) at 0.437 µM and the TGI is 2.63 µM.

For the molecule `O=C1N=C(Nc2cccc(O)c2)S/C1=C\c1ccc(Cl)cc1`, in [8], the GI50 is 0.49 µM and the TGI is 2.75 µM.

Consider `O=C1N=C(Nc2ccc(O)cc2)S/C1=C\c1ccc(Cl)cc1`, for which the GI50 is 0.398 µM in assay [9]; 0.851 µM in assay [1]; 0.603 µM in assay [5]; 0.0501 µM in assay [10]; 0.977 µM in [11]; 0.49 µM in assay [12]. Also, the GI50 in [8] was 0.162 µM; in [2], 0.437 µM; in assay [7] it was 0.145 µM; in [13] it was 0.427 µM; in [14], 0.117 µM; in [15], 0.562 µM. In addition, the GI50 in assay [16] is 0.257 µM; in [17], 0.501 µM; in assay [18] it was 0.407 µM. Moreover, the TGI in assay [9] is 1.66 µM; in assay [1], 10.2 µM; in assay [5] (read-out: pTGI (converted)) it was 17 µM; in assay [10], 0.219 µM; in assay [11] it was 87.1 µM; in assay [8], 0.49 µM. Further, the TGI is 10.2 µM in assay [2]; 0.525 µM in [7]; greater than 100 µM in assay [13] (read-out: pTGI); 3.98 µM in [14] (read-out: pTGI (converted)); 3.24 µM in assay [15]; 6.46 µM in assay [17]. Besides, in assay [18] (read-out: pTGI), the TGI was greater than 100 µM.

As for `O=C1N=C(Nc2ccc(O)cc2)S/C1=C\c1ccc(F)cc1`, the GI50 in assay [9] is 0.0316 µM; in assay [19] it was 0.38 µM; in assay [10], 0.0355 µM; in assay [20], 0.631 µM; in assay [11], 0.263 µM; in [21], 0.617 µM. In addition, the GI50 in [22] is 0.49 µM; in assay [8], 0.324 µM; in assay [23] (786-0), 0.309 µM; in assay [24], 0.219 µM; in assay [25] it was 0.427 µM; in assay [7] it was 0.537 µM. Further, the GI50 in assay [26] is 0.631 µM; in assay [27], 0.661 µM; in assay [15], 0.372 µM; in assay [28] it was 0.525 µM; in [29], 0.407 µM; in assay [17] it was 0.479 µM. Also, the GI50 in assay [3] was 0.955 µM; in [30] it was 0.132 µM; in assay [31] it was 0.562 µM; in assay [32], 0.832 µM. For the same molecule, the TGI in assay [9] was 0.145 µM; in assay [19] (read-out: pTGI (converted)) it was 1.91 µM; in [10], 0.115 µM; in [20] (read-out: pTGI), greater than 100 µM; in assay [11], 0.955 µM; in assay [21] (read-out: pTGI (converted)) it was 11.5 µM. Besides, the TGI was 4.37 µM in assay [22] (read-out: pTGI (converted)); 0.562 µM in [8]; 10 µM in [23] (786-0, read-out: pTGI (converted)); 4.37 µM in [24] (read-out: pTGI (converted)); 13.2 µM in [25] (read-out: pTGI (converted)); greater than 100 µM in [7]. For the same molecule, the TGI in [26] (read-out: pTGI (converted)) was 3.16 µM; in [27] (read-out: pTGI) it was greater than 100 µM; in assay [15], 2.09 µM; in assay [28] it was greater than 100 µM; in [29] (read-out: pTGI), greater than 100 µM; in [17], 2.45 µM. The TGI in assay [3] was greater than 100 µM; in [30] (read-out: pTGI (converted)) it was 0.741 µM; in assay [31] (read-out: pTGI (converted)) it was 2.14 µM; in [32] (read-out: pTGI), greater than 100 µM.

Turning to `O=C1N=C(Nc2cccc(O)c2)S/C1=C\C(Cl)=C/c1ccc([N+](=O)[O-])cc1`, in assay [8], the GI50 was 0.372 µM and the TGI is 0.955 µM. Moreover, in [28], the GI50 is 0.832 µM and the TGI is 2.63 µM.

Consider `COc1ccc(/C=C2\SC(Nc3ccc(O)cc3)=NC2=O)cc1OC`, for which the GI50 in assay [9] was 0.407 µM; in assay [16] it was 0.398 µM. The TGI in assay [9] was 2.04 µM; in assay [16] (read-out: pTGI (converted)) it was 6.76 µM.
